KCNQ1 inh: blocks the human KCNQ1 potassium channel; P51787; CHO-K1 KCNQ1, FluxOR thallium flux fluorescence; hits give high values; B-score at 10 µM; 310,000 tested, 1.3% active;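 active = compounds whose thallium flux B-score, printed positive for inhibition, exceeds three library SD while starting fluorescence stays within three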;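 note: channel opened by potassium depolarization with thallium stimulus after 20 min compound exposure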
KCNK9 inh: inhibitors of human KCNK9 two-pore domain potassium channel | AID 488922 | 310,000 tested, 1.2% active | HEK293 KCNK9, FluxOR thallium flux fluorescence; hits give low values | B-score at 10 µM | Q9NPC2;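 active = ratio B-score over 3 SD below the library mean, with starting fluorescence within 5 SD of its mean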;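 note: negative B-score means less thallium flux so channel inhibition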
KCNK3 inh: human KCNK3 channel inhibition, primary screen | CHO-KCNK3 thallium flux, FluxOR fluorescence; hits give low values | AID 602410 | 340,000 tested, 0.84% active | B-score at 10 µM;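 active = B-score under library mean minus 4 SD, starting fluorescence ratio at most library mean plus 5 SD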;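 note: more negative B-score means stronger inhibition of thallium flux through KCNK3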
hERG rescue: compounds protecting human hERG from proarrhythmic drug block; Q12809; CHO-hERG, FluxOR thallium flux, dofetilide IC70 present; activation (rescue from dofetilide block), less the hit threshold, % at 10 µM; 310,000 tested, 0.51% active;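 active = activation above the mean of controls blocked by dofetilide plus 5 SD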;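 note: thallium influx through hERG after potassium depolarization seen as dye fluorescence rise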
KCNQ1 pot: potentiates or activates the human KCNQ1 potassium channel | P51787 | CHO-K1 KCNQ1, thallium flux FluxOR fluorescence; hits give high values | B-score at 10 µM | 310,000 tested, 0.35% active | AID 2648;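 active = fluorescence ratio B-score, a plate-corrected score, at least three library SD, with initial intensity B-score within 5 SD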
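Assay system: stable KCNQ1 CHO-K1 line; medium: assay buffer, equal DMSO in all wells; timing: 90 min dye loading and 20 min compound exposure, both at room temperature; technique: kinetic FluxOR thallium fluorescence, 10-s 1-Hz baseline, 110-s post-stimulus read; read-out basis: B score of baseline-normalized fluorescence ratio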
KCNK3 inh conf: human KCNK3 channel inhibition, confirmation assay; AID 651638; 2,400 tested, 99% active; ratio percent of control, % at 10 µM; shares compounds with KCNK3 inh; CHO-KCNK3 thallium flux, FluxOR fluorescence; 0% buffer, 100% carvedilol maximal block;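 active = ratio percent of control, averaged over triplicates, above buffer control mean plus 5 SD, cut at about 64% in these data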;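 note: ratio is the fluorescence rise from min to max over baseline after thallium stimulus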
KCNK3 uninduced: activity in cells without induced KCNK3 expression. non-induced KCNK3 parental cells, FluxOR thallium flux; hits give low values. thallium flux ratio (lower = more inhibition) at 10 µM. AID 651747. shares compounds with KCNK3 inh. 2,400 tested, 40% active;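 active = thallium flux ratio, averaged over three wells, more than 5 SD below the buffer control mean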;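 note: host cells are CHO cells without KCNK3 induction; ratio is peak minus trough fluorescence over baseline then normalized to buffer controls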
The depositor's hits bear a star; i = inactive; . = not tested or not shown. Most compounds without a hit are left out; they make up all but 3.1% or so of the library.

SMILES	KCNQ1 inh	KCNK9 inh	KCNK3 inh	hERG rescue	KCNQ1 pot	KCNK3 inh conf	KCNK3 uninduced
CC(=O)Oc1c(S(=O)(=O)c2ccccc2)c(C)nn1C(C)(C)C	i	i	i	-9	i	.	.
CCn1c(=O)c(CCC(=O)NCCN2CCOCC2)c(C)c2c(C)nn(-c3cccc(C)c3)c21	i	i	i	-8	i	.	.
N#CC1c2ccccc2C=CN1C(=O)N(c1ccccc1)c1ccccc1 (centres undefined)	.	.	i	.	.	.	.
COc1ccc2sc(-c3ccc(N(C)C)cc3)c(-c3cnc(OC)nc3)c2c1	.	.	i	.	.	.	.
NC(N)=N/N=C/c1ccc(OCc2ccc(Cl)cc2)cc1	7*	i	-10*	-30	i	70*	i
COc1ccc(-c2nc3ccccn3c2CN2CCN(c3ccccc3F)CC2)cc1	i	i	-8.8*	-10	i	106*	0.16*
COc1ccc(CCNC(=O)c2ccccc2NC(=O)C2=C(C)OCCS2)c(OC)c1	i	i	i	-8	i	.	.
COc1ccccc1C(=O)NC(=O)COC(=O)c1ccc(Br)o1	.	.	i	.	.	.	.
O=c1c2cn[nH]c2nc(SCc2c(F)cccc2F)n1-c1ccc(Cl)cc1	i	i	-9.3*	-22	i	129*	0.15*
COc1ccc(N2CCN(S(=O)(=O)c3ccc(OC)cc3)CC2)cc1	i	i	i	-6	i	.	.
Cc1ccccc1CNC(=O)Nc1ccc(Cl)cc1	i	i	i	-5	i	.	.
CC(C)=CCc1c(O)ccc2c1OC(c1ccc(O)c(O)c1)CC2=O (centres undefined)	i	-6.6*	-12*	-38	i	138*	0.12*
O=C(CNC(=O)c1ccccc1F)NCC(c1cccs1)N1CCOCC1 (centres undefined)	.	.	i	.	.	.	.
c1ccc(CNc2nc(N3CCN(Cc4ccccc4)CC3)nc3ccccc23)cc1	12*	i	-10*	-28	i	113*	i
COc1cc(C(=O)Nc2ccc3c(c2)ncn3C(C)(C)C)cc(OC)c1OC	i	i	-9.3*	-9	i	75*	i
COc1cc(CC(=O)OCC(=O)Nc2ccc(N(C)C)cc2)cc(OC)c1OC	.	.	i	.	.	.	.
CCCCCCCc1nc2c(=O)n(C)c3ccccc3c2o1	i	i	i	-13	i	.	.
Cc1ccc(C)c(N2CCN(S(=O)(=O)c3cccc4cccnc34)CC2)c1	i	i	-9.9*	-10	i	116*	0.15*
CCc1ccc2c(CN3CCc4ccccc43)cc(=O)oc2c1	i	i	-13*	-8	i	83*	i
COc1ccc(Br)cc1CNC(=O)c1ccc2c(c1)N(C)CCS2	i	i	-10*	-14	i	106*	i
CCCC(=O)Oc1c(S(=O)(=O)c2ccc(C)cc2)c(C)nn1C(C)(C)C	i	i	-8.8*	-13	i	90*	i
CCOc1ccccc1NC(=O)c1cccc(N2C(=O)CCC2=O)c1	i	i	i	0	i	.	.
Cc1nc(N2CCCCC2)c2c(C)c(C(=O)Nc3cccc(C(F)(F)F)c3)sc2n1	13*	i	-11*	-5	i	124*	0.12*
Cc1ccc(-c2csc3ncnc(N4CCN(Cc5ccccc5)CC4)c23)cc1	i	i	-11*	-11	i	119*	i
CCCCCCNCc1ccc(Br)cc1	i	i	-9.7*	-6	i	77*	i
COc1ccc(Cl)cc1NC(=O)CN(C)C(=O)c1ccc(N2CCCCCC2)c([N+](=O)[O-])c1	i	i	-12*	-17	i	107*	i
O=C(CSc1ccc(Cl)cc1)N1CCC(c2nc3ccccc3s2)CC1	i	i	-8.8*	-14	i	127*	0.16*

Source: PubChem BioAssay (Johns Hopkins Ion Channel Center)
